In paper PMC10060059 (Thrombosis and Haemostasis, 2023):
Where two headings read alike, the source gives them in different places. Marks after values point to notes of the source that are not given here.

How the values were obtained:
[1] = Six-month clinical follow-up; format: in vivo, human; conditions: 6-month follow-up
Summary of the method: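 Bleedings (site, severity), thromboembolic events (site) and deaths were recorded. Two geriatricians blinded to PK/PD data classed bleeds as major or nonmajor clinically relevant, and minor bleeds were not systematically recorded. Rates were given per DOAC group.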

thrombin generation = experiment: Thrombin generation on ST-Genesia; format: biochemical, human
[2] = Rivaroxaban/apixaban plasma concentrations; format: in vivo, human; conditions: for Effect of creatinine clearance on Cmax, multivariate analysis / Effect of creatinine clearance on Cmax, univariate analysis / Effect of creatinine clearance on Cmin, multivariate analysis / Effect of creatinine clearance on Cmin, univariate analysis: per decrease of 10 mL/min
[3] = cited from earlier work
[4] = STG-ThromboScreen without thrombomodulin
[5] = for halved concentrations, STG-ThromboScreen without thrombomodulin
[6] = per decrease of 10 mL/min, STG-ThromboScreen without thrombomodulin
[7] = CYP3A4/5 modulator in addition to amiodarone
[8] = P-gp modulator in addition to amiodarone
[9] = full dose: rivaroxaban 20 mg o.d., apixaban 5.0 mg b.i.d.
[10] = reduced dose: rivaroxaban 15 mg o.d., apixaban 2.5 mg b.i.d.
[11] = rivaroxaban 15 mg o.d., apixaban 2.5 mg b.i.d.
[12] = 2.5 mg b.i.d. vs. 5 mg b.i.d., listed as apixaban

## O=C(NC[C@H]1CN(c2ccc(N3CCOCC3=O)cc2)C(=O)O1)c1ccc(Cl)s1 [Rivaroxaban, rivaroxaban]
[1]
  death rate: 17.3%
  thromboembolic event rate: 1.0%
Thrombin generation; [4]
  Effect of amiodarone on peak height at Tmin, multivariate: −44.6%** [−75.1; 23.2]
  Effect of amiodarone on peak height at Tmin, univariate: −52.2%
  Effect of heart failure on peak height at Tmax, multivariate: −22.3% [−45.0; 9.8]
  Effect of heart failure on peak height at Tmax, univariate: −36.6%
  Effect of heart failure on peak height at Tmin, multivariate: −12.7% [−37.7; 22.4]
  Effect of heart failure on peak height at Tmin, univariate: −31.4% [−52.2; −1.7]
Thrombin generation; [5]
  Effect of plasma concentrations on peak height at Tmax, multivariate: –5.0% ^a [−27.9; 25.2]
  Effect of plasma concentrations on peak height at Tmax, univariate: +23.9% ^a [−11.4; 73.2]
  Effect of plasma concentrations on peak height at Tmin, multivariate: +21.0% ^a [−4.0; 52.4]
  Effect of plasma concentrations on peak height at Tmin, univariate: +38.7% ^a [12.4;71.1]
Thrombin generation; [6]
  Effect of creatinine clearance on peak height at Tmax, multivariate: −16.4% ^b [−26.3; −5.0]
  Effect of creatinine clearance on peak height at Tmin, multivariate: −6.76% ^b [−15.5; 2.8]
  Effect of creatinine clearance on peak height at Tmin, univariate: −6.1% ^b [−16.2; 5.2 ]
[2]; 15 mg o.d. vs. 20 mg o.d.
  Effect of dose regimen on Cmax, multivariate analysis: 29.4% ^a [−14.2; 95.2]
  Effect of dose regimen on Cmax, univariate analysis: +20.3% ^a [−16.7; +73.5]
  Effect of dose regimen on Cmin, multivariate analysis: −3.2% ^a [−35.1; 44.6]
  Effect of dose regimen on Cmin, univariate analysis: −3.8% ^a [−35.1; +42.6]
[2]; 15 mg o.d. vs. 20 mg o.d., listed as rivaroxaban
  Effect of dose regimen on Cmax, univariate analysis: +20.3%
[2]; [7]
  Effect of CYP3A4/5 modulator on Cmax, multivariate analysis: +10.6% [−23.1; 58.9]
  Effect of CYP3A4/5 modulator on Cmax, univariate analysis: +9.5% [−21.0; 51.6]
  Effect of CYP3A4/5 modulator on Cmin, multivariate analysis: +43.1% [5.3; 94.3]
  Effect of CYP3A4/5 modulator on Cmin, univariate analysis: +31.1% [−24.7; 72.2]
[2]; [8]
  Effect of P-gp inhibitor on Cmax, multivariate analysis: −6.31% [−35.8; 36.6]
  Effect of P-gp inhibitor on Cmax, univariate analysis: −9.95% [−35.3; 25.4]
  Effect of P-gp inhibitor on Cmin, multivariate analysis: −8.7% [−34.2; 26.8]
  Effect of P-gp inhibitor on Cmin, univariate analysis: −15.9% [−37.6; 13.5]
[2]; amiodarone intake
  Effect of amiodarone on Cmax, multivariate analysis: −26.1% ^b [−75.8; 125.5]
  Effect of amiodarone on Cmax, univariate analysis: +4.73% [−31.5; 60.2]
  Effect of amiodarone on Cmin, multivariate analysis: 99.8% ^c [10.3; 262.0]
  Effect of amiodarone on Cmin, univariate analysis: +47.8% [−2.8; 109.4]
[2]; amiodarone intake, listed as rivaroxaban
  Effect of amiodarone on Cmin, univariate analysis: +47.8%
[2]; female gender
  Effect of female gender on Cmax, multivariate analysis: +11.8% [−20.8; 57.9]
  Effect of female gender on Cmax, univariate analysis: +12.2% [−17.7; 53.0]
  Effect of female gender on Cmin, multivariate analysis: −10.1% [−35.2; 22.3]
  Effect of female gender on Cmin, univariate analysis: −14.2% [−36.0; 15.1]
[2]; [9]
  inter-individual variability of Cmax (coefficient of variation): 47%
  inter-individual variability of Cmin (coefficient of variation): 37%
[2]
  Effect of creatinine clearance on Cmax, multivariate analysis: +3.4% ^b [−7.6; 15.6]
  Effect of creatinine clearance on Cmax, univariate analysis: +1.89% ^b [−8.2; 13.1]
  Effect of creatinine clearance on Cmin, multivariate analysis: +5.0% ^b [−4.9; 16.0]
  Effect of creatinine clearance on Cmin, univariate analysis: +8.1% ^b [−3.9; 15.8]
[2]; listed as rivaroxaban
  Effect of creatinine clearance on Cmin, univariate analysis: +8.1%
[2]; per mutated allele
  Effect of ABCB1 3435C > T on Cmax, multivariate analysis: +18.3% ^d [−10.9; 39.8]
  Effect of ABCB1 3435C > T on Cmax, univariate analysis: +18.3% ^d [−5.3; 36.6]
  Effect of ABCB1 3435C > T on Cmin, multivariate analysis: +10.4% ^d [−14.9; 30.1]
  Effect of ABCB1 3435C > T on Cmin, univariate analysis: +16.9% ^d [−6.6; 31.0]
[2]; per mutated allele, listed as rivaroxaban
  Effect of ABCB1 3435C > T on Cmin, univariate analysis: +16.9%
[2]; [10]
  inter-individual variability of Cmax (coefficient of variation): 49%
  inter-individual variability of Cmin (coefficient of variation): 75%
[2]; rivaroxaban 15 mg o.d., T1-T4, NVAF in-patients ≥80 years
  median Cmax: 251 ng/mL
[2]; [11]
  patients above the 95th percentile of SmPC values at Tmin: 3.1%
  patients below the 5th percentile of SmPC values at Tmin: 21.5%
[3]; Mueck et al's data
  inter-individual variability of Cmax and Cmin: around 30%

## COc1ccc(-n2nc(C(N)=O)c3c2C(=O)N(c2ccc(N4CCCCC4=O)cc2)CC3)cc1 [Apixaban, apixaban]
[1]
  death rate: 18.9%
  thromboembolic event rate: 3.6%
Thrombin generation; STG-DrugScreen and STG-ThromboScreen without TM
  association of ETP with DOAC concentrations: ETP was associated with apixaban concentrations
Thrombin generation; [4]
  Effect of amiodarone on peak height at Tmax, multivariate: −26.0% [−91.8; 564.1]
  Effect of amiodarone on peak height at Tmax, univariate: +3.7% [−58.7; 160.1]
  Effect of amiodarone on peak height at Tmin, multivariate: −57.47% [−83.2; 7.9]
  Effect of amiodarone on peak height at Tmin, univariate: −37.2% [−60.0; −1.5]
  Effect of heart failure on peak height at Tmax, multivariate: −9.2% [−62.9; 122.6]
  Effect of heart failure on peak height at Tmax, univariate: −26.7% [−66.7; 61.4]
  Effect of heart failure on peak height at Tmin, multivariate: +0.84% [−30.8; 46.9]
Thrombin generation; STG-ThromboScreen without thrombomodulin, listed as apixaban
  Effect of amiodarone on peak height at Tmin, univariate: −37.2%
Thrombin generation; [5]
  Effect of plasma concentrations on peak height at Tmax, multivariate: +86.8% ^a [−0.48; 250.5]
  Effect of plasma concentrations on peak height at Tmin, multivariate: +32.7% ^a [8.28; 62.59]
  Effect of plasma concentrations on peak height at Tmin, univariate: 37.1% ^a 13.1; 66.2]
Thrombin generation; [6]
  Effect of creatinine clearance on peak height at Tmax, multivariate: +2.4% ^b [−17.9; 27.8]
  Effect of creatinine clearance on peak height at Tmax, univariate: +0.42% ^b [4.70; 36.9]
  Effect of creatinine clearance on peak height at Tmin, univariate: 1.7% ^b [−10.7; 15.8]
[2]; 2.5 mg b.i.d. vs. 5 mg b.i.d.
  Effect of dose regimen on Cmax, multivariate analysis: +64.8% ^e [16.6; 132.9]
  Effect of dose regimen on Cmax, univariate analysis: +44.9% ^e [7.14; 96.1]
  Effect of dose regimen on Cmin, multivariate analysis: +54.8% ^e [6.65; 124.6]
  Effect of dose regimen on Cmin, univariate analysis: +45.6% ^e [4.7; 102.6]
[2]; [12]
  Effect of dose regimen on Cmax, multivariate analysis: +64.8%
  Effect of dose regimen on Cmax, univariate analysis: 44.9%
  Effect of dose regimen on Cmin, multivariate analysis: +54.8%
  Effect of dose regimen on Cmin, univariate analysis: 45.6%
[2]; [7]
  Effect of CYP3A4/5 modulator on Cmin, univariate analysis: +20.8% [−9.8; 61.7]
[2]; amiodarone intake
  Effect of amiodarone on Cmax, multivariate analysis: +79.3% [5.5; 204.7]
  Effect of amiodarone on Cmax, univariate analysis: +43.5% [7.9; 90.9]
  Effect of amiodarone on Cmin, univariate analysis: +14.4% [−18.5; 60.5]
[2]; amiodarone intake, listed as apixaban
  Effect of amiodarone on Cmax, univariate analysis: +43.5%
[2]; female gender
  Effect of female gender on Cmax, multivariate analysis: +28.7% [−4.5; 73.4]
  Effect of female gender on Cmax, univariate analysis: +44.0% [7.4; 93.1]
  Effect of female gender on Cmin, univariate analysis: +15.7% [−14.9; 57.1]
[2]; female gender, listed as apixaban
  Effect of female gender on Cmax, univariate analysis: +44.0%
[2]; [9]
  inter-individual variability of Cmax (coefficient of variation): 47%
  inter-individual variability of Cmin (coefficient of variation): 68%
[2]
  Effect of creatinine clearance on Cmax, multivariate analysis: +4.5% ^b [−3.0; 11.4]
  Effect of creatinine clearance on Cmax, univariate analysis: +3.3% ^b [−4.28; 10.31]
  Effect of creatinine clearance on Cmin, multivariate analysis: +4.5% ^b [−4.9; 13.1]
  Effect of creatinine clearance on Cmin, univariate analysis: +4.6% ^b [−4.2; 12.7]
[2]; per mutated allele
  Effect of ABCB1 3435C > T on Cmax, multivariate analysis: +10.1% ^d [−8.3; 25.3]
  Effect of ABCB1 3435C > T on Cmax, univariate analysis: +2.1% ^d [−18.7; 19.3]
  Effect of ABCB1 3435C > T on Cmin, univariate analysis: +14.8% ^d [−4.1; 30.3]
[2]; per mutated allele, listed as apixaban
  Effect of ABCB1 3435C > T on Cmin, univariate analysis: +14.8%
[2]; [10]
  inter-individual variability of Cmax (coefficient of variation): 46%
  inter-individual variability of Cmin (coefficient of variation): 61%
[2]; [11]
  patients above the 95th percentile of SmPC values at Tmin: 9.7%
  patients below the 5th percentile of SmPC values at Tmin: 9.7%
[3]; ARISTOTLE patients (median age 70 years) receiving 2.5 mg b.i.d.
  median Cmax: 123 ng/mL
[3]; SmPC, ARISTOTLE data set, mean age 70 years
  inter-individual variability of concentrations: around 30%
